Results pooled from the literature.
Each line is one published result; the experiments were not run side by side. pIC50: −log10 of the molar value.
Organism: Aspergillus fumigatus
Read-out: microbial growth

Compound | assay | test system | conditions | quantity | value
Clc1ccccc1C(c1ccccc1)(c1ccccc1)n1ccnc1 | disc diffusion | – | 20000 µg/mL | inhibition zone | 22 mm
C=CCCCCCCCCCCCC(O)CC(O)CO (stereo not shown) | resazurin | ATCC204305 | – | IC50 | > 200 µg/mL
C[C@@H]1[C@H](O)[C@@H](C)/C=C/C=C/C=C/C=C/C=C/C=C/C=C/[C@H](O[C@@H]2O[C@H](C)[C@@H](O)[C@H](N)[C@@H]2O)C[C@@H]2O[C@](O)(C[C@@H](O)C[C@@H](O)[C@H](O)CC[C@@H](O)C[C@@H](O)CC(=O)O[C@H]1C)C[C@H](O)[C@H]2C(=O)O | – | ATCC204305 | – | pIC50 | 6.07
CCCCCCCCCCCCCC(O)CC(O)CO (stereo not shown) | resazurin | ATCC204305 | – | IC50 | > 200 µg/mL
CC1=NN(CNC(=O)c2ccccc2)C(=O)C1=NNn1c(-c2ccccc2)nc2ccccc2c1=O | broth dilution | – | – | MIC | 104 µM
OC(Cn1cncn1)(Cn1cncn1)c1ccc(F)cc1F | broth dilution | MF5668 | – | MIC | > 128 µg/mL
O=C1NN=C(N=Cc2ccc(O)c(O)c2)C1=NNn1c(-c2ccccc2)nc2ccccc2c1=O | broth dilution | – | – | MIC | 53.5 µM
C#CCCCCCCCCCCCC(O)CC(O)CO (stereo not shown) | resazurin | ATCC204305 | – | IC50 | > 200 µg/mL
CC1=NN(CNC(=O)c2ccccn2)C(=O)C1=NNn1c(-c2ccccc2)nc2ccccc2c1=O | broth dilution | – | – | MIC | 104 µM
C[C@@H]1[C@H](O)[C@@H](C)/C=C/C=C/C=C/C=C/C=C/C=C/C=C/[C@H](O[C@@H]2O[C@H](C)[C@@H](O)[C@H](N)[C@@H]2O)C[C@@H]2O[C@](O)(C[C@@H](O)C[C@@H](O)[C@H](O)CC[C@@H](O)C[C@@H](O)CC(=O)O[C@H]1C)C[C@H](O)[C@H]2C(=O)O | broth dilution | MF5668 | – | MIC | 0.5 µg/mL
